A selection: hits, their analogues and other compounds. The true share with any hit is near 3.1%.
RAM network inh – inhibitors of the yeast RAM network; S. cerevisiae dse1pr::URA3 reporter, 5-FOA growth OD615, 2 d; analog-sensitive cbk1-as2 kinase mutant strain; inhibition, % at 50 µM; 1.8% of 190,000 active; AID 868;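 active = inhibition above a set limit, 3 SD over mean compound inhibition, cut at about 8.4% in these data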;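 note: 0% = DMSO-only wells with no growth and 100% = 10 µM 1-NA-PP1 full growth; inhibition rescues growth on 5-FOA so higher OD means more RAM inhibition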
Yeast life ext – yeast lifespan extension; S. cerevisiae growth with nicotinamide, OD615; deaD strain in restrictive glucose medium; 0.68% of 130,000 active; inhibition of the nicotinamide effect, % at 10 µM;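 active = inhibition above a set limit, placed 3 SD over the median of all compounds, cut at about 26% in these data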;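 note: 0% = nicotinamide-treated wells and 100% = cells grown without nicotinamide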
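Test system – modified budding yeast, DeaD strain · Compound – single dose 10 µM compound, 0.25% DMSO · Times – culture preincubation 4 h, compound exposure 48 h, both 30 °C · Detection – optical density (absorbance) at 615 nm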
BB579 growth dn – reduces growth of yeast BB579 in restrictive medium | S. cerevisiae BB579 growth, OD615, 48 h | inhibition, % at 10 µM | 0.51% of 140,000 active;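 active = inhibition above a set limit, 3 SD over the mean compound inhibition, cut at about 44% in these data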
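Test system: Saccharomyces cerevisiae DeaD strain BB579, replicative lifespan model yeast | Buffer or medium: Restrictive CSMM-D medium | Doses: One dose, 10 µM compound with 0.25% DMSO | Incubation: 48 h exposure, 30 °C | Detection: Culture absorbance at 615 nm | Control set: Amphotericin B at 10 µg/mL as positive control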
Ins promoter up – MIN6 insulin promoter up-regulation. MIN6 insulin promoter-GFP reporter, high-content imaging; hits give high values. 0.3% of 190,000 active. AID 1625. z-score at 5 µM;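 active = z-score above 3 at 5 µM with at least 500 cells counted in the well; inconclusive = wells under 500 cells, flagged as cytotoxic or low count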
INS promoter inh – TRM-6 insulin promoter activity inhibition. TRM-6 cells, insulin promoter-eGFP reporter, imaging; reporter expression induced with tamoxifen. AID 1273. 0.9% of 130,000 active. inhibition, % at 2 µM;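 active = inhibition above the mean plus 3 SD, with well images judged a real hit on visual review, cut at about 60% in these data, passing the limit was not always enough; inconclusive = inhibition over the cutoff but images rejected on review; inactive = inhibition not above the cutoff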
Starred values were filed as active, the others as inactive; ? = inconclusive; · = no result shown.

SMILES	RAM network inh	Yeast life ext	BB579 growth dn	Ins promoter up	INS promoter inh
Cc1ccc(NC(=O)c2cc(NC(=O)CCC(=O)O)ccc2N2CCCCC2)cc1	9.0*	-9	-31	1.1	17
CCc1ccc(/C=N/NC(=S)NCCc2ccccc2)cc1	8.5*	14	-29	-0.58	0
COc1ccc(/C=N/N2CCN(C)CC2)cc1O	0	-4	-14	0.4	12
COc1ccc(-n2c(N)c(C(=O)NCc3ccco3)c3nc4ccccc4nc32)cc1OC	6	9	-33	-0.15	43
COc1ccc(CNC(=O)c2cc(-c3ccccc3OC)on2)cc1	8.6*	-16	-35	1	·
Clc1ccc2c(N/N=C/c3cccc(Br)c3)ccnc2c1	4	-7	-13	-1.4	73*
CCOC(=O)c1c(C)nc2sc(C(=O)Nc3ccc(OC)cc3)c(N)c2c1-c1ccc(OC)cc1	8.7*	-11	-50	-0.15	-9
O=C(Nc1nccs1)C1CC2CCC1C2 (configuration not stated)	1	0	-42	2.5	14
CCc1cc(C(=O)OC)c(NC(=O)c2cc(Br)cs2)s1	10*	-14	-33	-0.36	8
COc1cc(NC(c2ccccc2)c2ccccc2)cc(OC)c1OC	8.4*	·	·	1.2	·
Cc1nc2c(F)c(F)c(C(F)(F)F)c(F)c2[nH]1	1	-16	57*	·	55
CSc1ccc(/C=C(\NC(=O)c2ccccc2)C(=O)NN)cc1	·	·	·	0.75	·
O=C(CN1CCNC(=O)C1)NCCc1ccc(Cl)cc1Cl	3	·	·	-0.65	·
N#Cc1c(Nc2ccccc2)sc(C(=O)c2ccc(F)cc2)c1N	11*	3	-28	0.41	18
COc1ccc(-c2cn[nH]c2N)cc1	2	-5	-23	-0.7	-21
CCN(CC)S(=O)(=O)c1ccc(N2CCCC2)c(C(=O)OCC(=O)Nc2cc(C)on2)c1	·	·	·	-0.81	·
CCOC(=O)c1c(C)[nH]c(C(=O)COC(=O)CCSc2ccccc2)c1C	9.5*	5	-49	-0.15	-33
CC(C)(C)N/N=C/c1cc(Cl)cc([N+](=O)[O-])c1O	-1	-8	92*	·	8
Brc1ccc(Oc2nsnc2N2CCOCC2)cc1	1	-15	-19	3.9*	-57
CS(=O)(=O)N(CC(=O)Nc1ccccc1Sc1ccccc1)c1cccc(Br)c1	11*	2	-41	-0.51	-43
c1ccc(-c2ccccc2-c2nc(-c3ccncc3)no2)cc1	-2	-14	-15	0.14	79*
CCCc1cc(-n2ccnc2)n2c(nc3ccccc32)c1C#N	4	-23	-53	5.5*	-7
Cc1ccc(COc2ccc(Br)cc2/C=N/O)cc1	4	-8	89*	0.22	-29
CCOCC(=O)Nc1ccccc1C(=O)O	1	·	·	0.71	·
CCOc1ccccc1NC(=O)CCCn1cc([N+](=O)[O-])cn1	1	·	·	0.31	53
SMILES	RAM network inh	Yeast life ext	BB579 growth dn	Ins promoter up	INS promoter inh
CSc1ccc(/C=C(/Sc2nnc(-c3ccccc3)o2)C(=O)O)cc1	4	·	·	0.51	80*
CC(C)CC(O)C1CCN(C(=O)CCc2nnc(-c3ccccc3)o2)CC1 (configuration not stated)	-1	·	·	0.53	-6
O=C1/C(=C\c2ccc(O)c(O)c2)N=C2CCCCCN12	·	·	·	-0.26	·
COC(=O)[C@@H]1C[C@H]2CC[C@H](O)C[C@H]2N1Cc1ccc(-c2ccccc2)cc1	·	·	·	-0.11	·
c1ccc(Cn2nnc3c(N4CCc5ccccc5C4)ncnc32)cc1	8	-10	-40	-0.42	82*
COc1ccc(C2(C(=O)O)CCCC2)cc1	2	35*	-27	0.25	-14
CC1=NNC(=O)C1C(c1ccc(Cl)cc1)C(C#N)C#N (configuration not stated)	·	·	·	0.54	·
CNC(=O)C(=O)N/N=C/c1ccc(Br)cc1	0	·	·	-0.04	71*
COc1ccc(-c2noc(-c3cccnc3)n2)cc1OC	3	·	·	-0.15	32
COc1cccc(Oc2ccc3nnc(C(F)(F)F)n3n2)c1	1	·	·	0.41	18
CCOC(=O)[C@H](CCc1ccccc1)N[C@@H](C)C(=O)N1CCC[C@H]1C(=O)O	0	6	-35	·	67*
Cc1ccc(-c2nc3ccccc3c(=O)n2NC(=S)N(C)C)cc1	0	8	-10	-0.17	24
CSc1nc2c(c(=O)[nH]1)C(c1cccc(Br)c1)CC(=O)N2 (configuration not stated)	1	·	·	-0.25	9
O=C(CSc1nnc(-c2ccccc2Cl)o1)Nc1ccc2c(c1)OCCO2	5	·	-19	·	19
O=C(CSCc1c(Cl)cccc1Cl)Nc1ccc2c(c1)OCO2	9.7*	6	-37	-0.6	46
Cc1ccc(/C=C(\CCC(=O)O)c2nc3ccccc3s2)cc1[N+](=O)[O-]	10.0*	4	-38	-0.23	2
C=CCn1c(NS(=O)(=O)c2ccccc2)c(S(=O)(=O)c2ccc(C)cc2)c2nc3ccccc3nc21	11*	14	-19	0.27	22
Clc1ccc2c(N/N=C/c3ccccc3Br)ccnc2c1	3	-8	-24	0.2	?
CC(/C=C/c1ccc(N(C)C)cc1)=N\N=C(/N)SC1CC(=O)N(c2ccc(C(=O)O)cc2)C1=O (configuration not stated)	9.8*	3	-14	0.11	·
CCn1c(Cn2nnc(-c3ccccc3)n2)nnc1SCC(=O)Nc1cccc(C(C)=O)c1	0	-11	-7	-0.07	-136
Nc1c(C(=O)Nc2ccccc2)sc2nc(-c3cccnc3)ccc12	·	·	·	1.1	·
O=C(Nc1ccc(Cl)cc1)NC1CCCCC1Cc1ccco1 (configuration not stated)	1	-12	8	-0.36	-30
O=C(Nc1ccc(Cl)cc1)NC1CCCC1Cc1ccco1 (configuration not stated)	8.8*	-24	-11	0.01	·
O=C(Nc1ccc(-c2nc3ccccc3[nH]2)cc1)c1cccc(N2C(=O)CCC2=O)c1	2	-1	-42	0.26	12
CC(OC(=O)CNC(=O)C12CC3CC(CC(C3)C1)C2)C(=O)Nc1ccc(S(N)(=O)=O)cc1 (configuration not stated)	0	·	·	-1.5	32
SMILES	RAM network inh	Yeast life ext	BB579 growth dn	Ins promoter up	INS promoter inh
COCCNC(=O)c1c(N)n(-c2cccc(C)c2)c2nc3ccccc3nc12	10.0*	2	-28	-0.97	·
Cc1ccc(C(=O)CSc2nnc(-c3c[nH]c4ccccc34)o2)cc1	3	-8	-89	0	-8
CN1CCc2c(sc3c2C(=O)NC(c2ccc(-c4ccc(Cl)cc4)o2)N3)C1 (configuration not stated)	·	·	·	1.6	·
Cc1cc(C(=O)OCC(=O)Nc2ncc(C(F)(F)F)cc2Cl)c(C)o1	2	-7	-47	0.44	·
O=C(CSc1nnc(-c2n[nH]c3ccccc23)n1-c1ccccc1)Nc1cccc(Cl)c1	8.8*	7	-47	-0.23	·
Cc1cccc2cc(C#N)c(NCc3ccccc3)nc12	7	·	·	-0.62	18
Cc1ccc(SCc2cc(-c3ccc(Cl)cc3)no2)cc1	4	-13	-47	3.1*	·
